The record followed here is ChEMBL document CHEMBL3808325, “Discovery and Optimization of Macrocyclic Quinoxaline-pyrrolo-dihydropiperidinones as Potent Pim-1/2 Kinase Inhibitors” (ACS Med Chem Lett, 2016).

Molecules are shown by their SMILES. In brackets after ≈: the same amount, converted by molar mass.

For data set [1], the target named is Serine/threonine-protein kinase pim-1 (Homo sapiens, UniProt P11309). Kind of data set: Inhibition of human full-length Pim1 expressed in Escherichia coli assessed as phosphorylation of biotinylated BAD peptide at Ser-112 preincubated for 30 mins followed by substrate addition measured after 1 hr by HTRF assay. On the technique in general: Time-resolved FRET reads energy transfer from a long-lived donor to a nearby acceptor.
Sequence of Serine/threonine-protein kinase pim-1 (P11309 whole entry): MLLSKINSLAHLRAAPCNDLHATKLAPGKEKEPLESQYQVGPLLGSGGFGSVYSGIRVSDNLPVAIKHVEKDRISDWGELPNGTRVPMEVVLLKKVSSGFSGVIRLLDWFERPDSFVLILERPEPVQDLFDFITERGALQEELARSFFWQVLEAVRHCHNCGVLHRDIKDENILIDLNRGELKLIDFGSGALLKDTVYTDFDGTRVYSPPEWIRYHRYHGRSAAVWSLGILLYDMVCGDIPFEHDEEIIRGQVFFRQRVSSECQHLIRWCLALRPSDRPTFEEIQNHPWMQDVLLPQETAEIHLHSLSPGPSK

The nature of data set [2]: Oral bioavailability in Sprague-Dawley rat at 5 mg/kg. The class given is ADME, organism-based. As to conditions: in vivo. Summed up: (§1)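 Pharmacokinetics in male Sprague–Dawley rats. Clearance also expressed as a percentage of liver blood flow. Oral bioavailability determined.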
A short description of data set [3]: Half life in Sprague-Dawley rat at 2 mg/kg, iv. The data set is classed as ADME, organism-based. As to conditions: in vivo. In outline: as §1
The target in data set [4] is Serine/threonine-protein kinase PIM (Homo sapiens, UniProt P11309+Q9P1W9+Q86V86). Kind of data set: Inhibition of Pim1/2 in human KMS-12-BM cells assessed as phosphorylation of full-length BAD protein at Ser-112 incubated for 110 mins by flow cytometric analysis in presence of 20% FBS. The class given is cell-based. Summed up:
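Cell assay in KMS-12-BM, a multiple myeloma line with relatively high endogenous Pim-1/2. Pim-dependent phosphorylation of full-length endogenous BAD at Ser-112 measured.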

Data set [5] is described as follows: Drug metabolism in human liver microsomes assessed as compound turnover at 1 uM incubated for 30 mins. The class given is ADME. As to conditions: read-out: Drug metabolism.
Data set [6] is described as follows: Equilibrium solubility of compound in PBS by HPLC analysis. The class given is physicochemical.
A short description of data set [7]: Apparent permeability in pig LLC-PK1 cells at 5 uM. The class given is ADME, cell-based, Sus scrofa.
Data set [8] concerns the target Serine/threonine-protein kinase pim-2 (Homo sapiens, UniProt Q9P1W9). Briefly: Inhibition of human full-length Pim2 expressed in Escherichia coli assessed as phosphorylation of biotinylated BAD peptide at Ser 112 preincubated for 30 mins followed by substrate addition measured after 1 hr by HTRF assay. In outline:
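Cell-free kinase assay using recombinant Pim-1 or Pim-2. Read-out is phosphorylation of a short BAD peptide sequence spanning Ser-112.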

Data set [9] is described as follows: Protein binding in rat assessed as as fraction unbound at 5 uM by rapid equilibrium dialysis method. The class given is ADME. As to conditions: plasma. A general note: In equilibrium dialysis free small molecules cross a membrane that holds back macromolecules.
A short description of data set [10]: Clearance in Sprague-Dawley rat at 2 mg/kg, iv. The class given is ADME, organism-based. As to conditions: in vivo. In outline:
as §1

The nature of data set [11]: Volume of distribution at steady state in Sprague-Dawley rat at 2 mg/kg, iv. The class given is ADME, organism-based. As to conditions: in vivo, read-out: Vdss. Summed up:
as §1

Data set [12] can be described thus: Drug metabolism in rat liver microsomes assessed as compound turnover at 1 uM incubated for 30 mins. The data set is classed as ADME. As to conditions: read-out: Drug metabolism. (In general: Liver microsomes are vesicles of endoplasmic reticulum, rich in cytochrome P450 enzymes.)
Data set [13] is described as follows: Volume of distribution at steady state in Sprague-Dawley rat at 1 mg/kg, iv. The data set is classed as ADME, organism-based. As to conditions: in vivo, read-out: Vdss. In outline: as §1
Data set [14] in a line: Clearance in Sprague-Dawley rat at 1 mg/kg, iv. As to conditions: in vivo. The class given is ADME, organism-based. In outline: as §1
Data set [15] can be described thus: Half life in Sprague-Dawley rat at 1 mg/kg, iv. The class given is ADME, organism-based. As to conditions: in vivo. Summed up: as §1

Sequence of Serine/threonine-protein kinase pim-2 (Q9P1W9 whole entry): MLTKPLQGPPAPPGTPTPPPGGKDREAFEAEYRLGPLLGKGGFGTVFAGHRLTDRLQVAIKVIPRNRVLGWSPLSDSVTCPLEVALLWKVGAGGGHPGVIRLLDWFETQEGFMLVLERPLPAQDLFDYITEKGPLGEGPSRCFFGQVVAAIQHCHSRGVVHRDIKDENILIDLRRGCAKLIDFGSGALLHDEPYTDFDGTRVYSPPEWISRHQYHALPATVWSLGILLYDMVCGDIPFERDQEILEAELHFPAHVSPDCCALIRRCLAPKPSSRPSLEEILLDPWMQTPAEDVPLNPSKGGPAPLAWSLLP

As usually defined, the IC50 is the concentration needed to halve the response being measured. As usually defined, the bioavailability is dose-corrected exposure relative to a reference, in per cent. By half-life is commonly meant the time in which the quantity being followed falls by half. Higher therefore signals slow decline. As a reminder, the solubility (thermodynamic) is solubility found after equilibrating the solid with the medium. Broadly, the Papp is a coefficient for how fast a substance crosses the barrier. One may read the fraction unbound as the share of the substance not bound to proteins or other matrix. As a reminder, the clearance is the rate of elimination divided by the concentration. Take `C/C1=C/C[C@H]2CNC(=O)c3cc([nH]c32)-c2cccc3nc(C)c(nc23)NC1`: the IC50 in data set [1] is 400 pM; in data set [4], 14000 pM; in data set [8] it was 200 pM. The same compound returned a bioavailability in data set [2] of 17%. In [3], the half-life is 6.1 h. The figures for the metabolised at 0.5 h, 1 µM in [5] and in data set [12] were 17% and 42%, respectively. This compound also had a solubility (thermodynamic) in data set [6] of 23 µM (≈ 8.27 µg/mL). In data set [7], the Papp at 5 µM worked out at 40 ×10⁻⁶ cm/s. Also, the fraction unbound at 5 µM in data set [9] is 0.016. Also, in data set [10], the clearance is 15.8 mL/min/kg. Further, in data set [11], the Vd came to 1.8 L/kg.
For `Cc1nc2cccc3c2nc1N[C@H](C)CCC[C@H]1CNC(=O)c2cc-3[nH]c21`, the IC50 in [1] stood at 100 pM; in data set [4], 37000 pM; in data set [8] it was 200 pM. The compound further gave a solubility (thermodynamic) in [6] below 5 µM.
On the same counts, the results for `Cc1nc2cccc3c2nc1NC/C=C\C[C@H]1CNC(=O)c2cc-3[nH]c21` are 60 pM, 21000 pM, 70 pM and below 5 µM.
`Cc1nc2cccc(-c3cc4c([nH]3)CCNC4=O)c2nc1Nc1ccccc1`: the results for the IC50 in data set [1], in data set [4] and in [8] were 3000 pM, 184000 pM and 2000 pM, respectively.
On the same counts, the results for `Cc1nc2cccc3c2nc1NC/C=C/C[C@@H]1CNC(=O)c2cc-3[nH]c21` are 1000 pM, 880000 pM and 1000 pM.
On to `Cc1nc2cccc3c2nc1N[C@@H](C)/C=C/C[C@H]1CNC(=O)c2cc-3[nH]c21`, for which the results for the IC50 in data set [1], in data set [4] and in data set [8] were 600 pM, 26000 pM and 300 pM, respectively. Besides, the thermodynamic solubility in data set [6] was below 5 µM.
On to `Cc1nc2cccc3c2nc1NC/C=C\C[C@@H]1CNC(=O)c2cc-3[nH]c21`, for which the IC50 in data set [1] is 2000 pM; in [4], 370000 pM; in data set [8], 1000 pM.
For `C/C1=C\C[C@H]2CNC(=O)c3cc([nH]c32)-c2cccc3nc(C)c(nc23)NC1`, the IC50 in data set [1] came to 100 pM; in data set [4], 16000 pM; in [8], 80 pM. For the same compound, the bioavailability in data set [2] turned out to be 35%. For the same compound, the metabolised at 0.5 h, 1 µM in [5] and in data set [12] was 45% throughout. Further, the Vd in data set [13] turned out to be 3.1 L/kg. Also, the thermodynamic solubility in data set [6] turned out to be 27 µM (≈ 9.7 µg/mL). In data set [7], the Papp at 5 µM came to 33 ×10⁻⁶ cm/s. Further, the clearance in data set [14] is 40 mL/min/kg. In data set [9], the fraction unbound at 5 µM was determined as 0.0071. Further, the half-life in [15] was 2.8 h.
For `Cc1nc2cccc3c2nc1N[C@@H](C)CCC[C@H]1CNC(=O)c2cc-3[nH]c21`, the IC50 in [1] turned out to be 1000 pM; in data set [4] it was 40000 pM; in data set [8], 400 pM. Besides, the solubility (thermodynamic) in [6] is below 5 µM.
On the same counts, the results for `Cc1nc2cccc3c2nc1N[C@H](C)/C=C/C[C@H]1CNC(=O)c2cc-3[nH]c21` are 300 pM, 20000 pM, 50 pM and below 5 µM.
As for `Cc1nc2cccc3c2nc1NCCCC[C@@H]1CNC(=O)c2cc-3[nH]c21`, the figures for the IC50 in data set [1], in data set [4] and in data set [8] were 400 pM, 100000 pM and 200 pM, respectively.
As to `CCCCNc1nc2c(-c3cc4c([nH]3)CCNC4=O)cccc2nc1C`, the IC50 in data set [1] came out at 3000 pM; in data set [8] it was 2000 pM.
For the compound `Cc1nc2cccc3c2nc1NC[C@H](C)CC[C@H]1CNC(=O)c2cc-3[nH]c21`, the IC50 in data set [1] was determined as 500 pM; in data set [4], 25000 pM; in data set [8] it was 400 pM. The same compound gave a solubility (thermodynamic) in [6] below 5 µM.
On the same counts, the results for `Cc1nc2cccc3c2nc1NCCCC[C@H]1CNC(=O)c2cc-3[nH]c21` are 70 pM, 20000 pM, 50 pM and 7 µM (≈ 2.43 µg/mL).
With `Cc1nc2cccc3c2nc1NC/C=C/C[C@H]1CNC(=O)c2cc-3[nH]c21`, the IC50 in data set [1] worked out at 1000 pM; in [4], 106000 pM; in data set [8] it was 500 pM. Further, the solubility (thermodynamic) in [6] was below 5 µM.
Regarding `CCCNc1nc2c(-c3cc4c([nH]3)CCNC4=O)cccc2nc1C`, the IC50 in data set [8] amounted to 2000 pM.
For `Cc1nc2cccc3c2nc1NC[C@@H](C)CC[C@H]1CNC(=O)c2cc-3[nH]c21`, the IC50 in [1] was found to be 300 pM; in [4] it was 37000 pM; in data set [8] it was 300 pM. The thermodynamic solubility in data set [6] is below 5 µM.
